Reference: ChEMBL document CHEMBL4130464, “Cytotoxic Prenylated Stilbenes Isolated from Macaranga tanarius” (J Nat Prod, 2017)
pEC50: −log10 of the molar value. Non-standard residues stand in square brackets, D forms with d. Residues, ends and D or L forms follow the SMILES beside them. *: point of attachment. Dolaproine = CO[C@@H]([C@@H]1CCCN1)[C@@H](C)C(=O)O; Dil = CC[C@H](C)[C@H](NC)[C@@H](CC(=O)O)OC; X1 = C[C@@H](N*)[C@@H](O)c1ccccc1; NMeV = CN[C@H](C(=O)O)C(C)C

What was measured:
U-87 MG = experiment: Antiproliferative activity against human U87 cells after 72 hrs by MTS assay; type: functional, cell-based, U-87MG ATCC
Summary of the method: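 U87 human glioblastoma cells (ATCC) kept in DMEM with 10% FCS and 1% glutamine at 37 °C, 5% CO2. Seeded at 2.5 × 10^3 cells/well, exposed after 24 h to compounds at 1 and 10 μM final for 72 h. […] added 2 h before reading absorbance at 490 nm. Percent cytotoxicity index (treated/control OD490 × 100) from three experiments.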

A549 = experiment: Antiproliferative activity against human A549 cells after 72 hrs by MTS assay; type: functional, cell-based; settings: A549, 72 h
Summary of the method: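 A549 human lung cancer cells (ATCC) grown in RPMI 1640 with 10% FCS and 1% glutamine at 37 °C, 5% CO2. Cells seeded at 2.5 × 10^3 per well and cultured 24 h, then treated at 1 and 10 μM final for 72 h. […] added for 2 h, absorbance read at 490 nm. Cytotoxicity index (OD490treated/OD490control × 100) taken from three experiments.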

Row | pEC50 (U-87 MG) | pEC50 (A549) | SMILES
1 | 6.30 | < 5.00 | C/C(=C\Cc1cc(/C=C/c2cc(O)c3c(c2)OC(C)(C)[C@@H](O)C3)cc(O)c1O)CCC(O)C(C)(C)O (stereo partly drawn)
2 | < 5.00 | < 5.00 | CC(C)=CCC/C(C)=C/Cc1cc(/C=C/c2cc(O)cc(Oc3ccc4c(c3)O[C@H](c3ccc(C/C=C(\C)CCC=C(C)C)c(O)c3O)[C@@H]4O)c2)cc(O)c1O
3 | 5.15 | < 5.00 | COc1cc(/C=C/c2cc(O)c(CC=C(C)C)c(O)c2)cc(C/C=C(\C)CCC=C(C)C)c1O
4 | 6.35 | 6.62 | CC(C)=CCC[C@]1(C)Oc2c(O)cc(/C=C/c3cc(O)c4c(c3)OC(C)(C)C(O)C4)cc2C[C@@H]1O (stereo partly drawn)
5 | 7.60 | < 5.00 | CC(C)=CCC/C(C)=C/CC/C(C)=C/Cc1c(O)cc(/C=C/c2ccc(O)c(O)c2)cc1O
6 | 7.00 | < 5.00 | CC(C)=CCc1c(O)cc(/C=C/c2cc(O)c(O)c(C/C=C(\C)CCC(O)C(C)(C)O)c2)cc1O (stereo not drawn)
7 | 7.30 | < 5.00 | CC(C)=CCc1c(O)cc(/C=C/c2cc(O)c3c(c2)C[C@@H]2C(C)(C)[C@H](O)C[C@H](O)[C@@]2(C)O3)cc1O
8 | 6.60 | 6.14 | CC(C)=CCC/C(C)=C/Cc1cc(/C=C/c2cc(O)c3c(c2)OC(C)(C)[C@@H](O)C3)cc(O)c1O
9 | 5.27 | 5.15 | CC(C)=CCC/C(C)=C/Cc1cc(/C=C/c2cc(O)c(CC=C(C)C)c(O)c2)cc(O)c1O [MAPPAIN]
10 | 7.35 | 6.10 | CC(C)=CCc1c(O)cc(/C=C/c2cc(O)c3c(c2)C[C@@H]2C(C)(C)[C@H](O)CC[C@@]2(C)O3)cc1O [SCHWEINFURTHIN G]

Row | SMILES | pEC50 (U-87 MG) | pEC50 (A549)
11 | CC[C@H](C)[C@@H]([C@@H](CC(=O)N1CCC[C@H]1[C@H](OC)[C@@H](C)C(=O)N[C@H](C)[C@@H](O)c1ccccc1)OC)N(C)C(=O)[C@@H](NC(=O)[C@@H](NC)C(C)C)C(C)C (H-[NMeV]V[Dil][Dolaproine]-X1) | 9.70 | 9.30
12 | COc1cc(/C=C/c2cc(O)c(CC=C(C)C)c(O)c2)cc2c1O[C@]1(C)C[C@@H](O)[C@@H](O)C(C)(C)[C@H]1C2 [SCHWEINFURTHIN E] | 6.70 | 6.59
13 | COc1cc(/C=C/c2cc(O)c(CC=C(C)C)c(O)c2)cc2c1O[C@]1(C)CC[C@@H](O)C(C)(C)[C@H]1C2 [SCHWEINFURTHIN F] | 6.62 | 5.82
14 | CC(C)=CCc1c(O)cc(/C=C/c2cc(O)c3c(c2)C[C@@H]2C(C)(C)[C@H](O)[C@H](O)C[C@@]2(C)O3)cc1O [VEDELIANIN] | 7.52 | 6.72
